This note sets out measurements from ChEMBL document CHEMBL1777729, “Structure-based lead identification of ATP-competitive MK2 inhibitors” (Bioorg Med Chem Lett, 2011).

pEC50: −log10 of the molar value. ≈ marks a conversion by molar mass, not a printed value. Some results are limits rather than exact numbers.

Series [1] in a line: Plasma protein binding in plasma. The conditions noted are these: read-out: PPB (converted). It counts as ADME, cell-free.
Series [2] can be described thus: Permeability across human Caco2 cells. It counts as ADME, cell-based. To be noted: Caco-2, read-out: permeability.
The nature of series [3]: Half life in rat liver microsomes. It counts as ADME, Microsome.
Series [4] can be described thus: Permeability of the compound by PAMPA. The class given is ADME. To be noted: read-out: permeability. For orientation: PAMPA measures passive passage across an artificial lipid membrane.
In series [5] the test system is THP-1. Nature of the series: Antiinflammatory activity in human THP1 cells assessed as inhibition of LPS-induced TNFalpha production at 10 uM treated 30 mins before LPS challenge measured after 4 hrs by ELISA. The class given is functional.
Series [6] can be described thus: Half life in human liver microsomes. It counts as ADME, Microsome. On the technique in general: Microsomes from liver hold many membrane-bound enzymes, among them those of drug oxidation.
In series [7] the target is MAP kinase-activated protein kinase 2 (Homo sapiens, UniProt P49137). The experiment in a line: Inhibition of MK2 pretreated for 30 mins before substrate addition measured after 2 hrs by IMAP assay.
Series [8] in a line: Kinetic solubility of the compound at pH 7.4. It counts as physicochemical. The conditions noted are these: buffer.
The subject of series [9] is Rattus norvegicus. Nature of the series: Antiinflammatory activity in rat assessed as inhibition of LPS-induced TNFalpha production in serum at 10 mg/kg, sc administered 1 hr before LPS challenge measured after 1.5 hrs by ELISA.
In another series the test system is PBMC. Nature of the series: Antiinflammatory activity in human PBMC cells assessed as inhibition of LPS-induced TNFalpha production treated 30 mins before LPS challenge measured after 4 hrs by ELISA. It counts as functional, cell-based. A general note: In an ELISA, binding on a coated surface is turned into a signal by an enzyme label.
Series [10] has as its system Rattus norvegicus. Nature of the series: Antiinflammatory activity in rat assessed as inhibition of LPS-induced TNFalpha production in serum at 12.5 mg/kg, iv administered 1 hr before LPS challenge measured after 1.5 hrs by ELISA.
A short description of series [11]: AUC in rat at 4 umol/kg, iv. The class given is ADME, organism-based. The conditions noted are these: plasma.
Series [12] has as its system THP-1. Nature of the series: Antiinflammatory activity in human THP1 cells assessed as inhibition of LPS-induced TNFalpha production treated 30 mins before LPS challenge measured after 4 hrs by ELISA. The class given is functional, cell-based. The method, boiled down:
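THP1 cells seeded at 1.5 × 10^5 per well in DMEM F12 and rested ≥18 h at 37 °C, 5–7% CO2, humidified. Compounds added in DMSO (0.1% final) for 30 min, then LPS added. After 4 h at 37 °C, TNFα in the culture medium was quantified by ELISA. EC50 from duplicates per dilution.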

The subject of series [13] is Rattus norvegicus. Nature of the series: Antiinflammatory activity in rat assessed as inhibition of LPS-induced TNFalpha production in serum at 30 mg/kg, sc administered 1 hr before LPS challenge measured after 1.5 hrs by ELISA.
Series [14] deals with Rattus norvegicus. The experiment in a line: Antiinflammatory activity in sc dosed rat assessed as inhibition of LPS-induced TNFalpha production in serum administered 1 hr before LPS challenge measured after 1.5 hrs by ELISA.
Series [15] can be described thus: AUC in rat at 10 umol/kg, sc. It counts as ADME, organism-based. To be noted: plasma. The method, boiled down:
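Rat PK after subcutaneous dosing at 10 µmol/kg; exposure expressed as AUC.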

Series [16] can be described thus: AUC in rat at 10 umol/kg, po. The class given is ADME, organism-based. The conditions noted are these: plasma. The method in brief: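 Rat PK after oral dosing at 10 µmol/kg; exposure expressed as AUC.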

MAP kinase-activated protein kinase 2, sequence (P49137 whole entry): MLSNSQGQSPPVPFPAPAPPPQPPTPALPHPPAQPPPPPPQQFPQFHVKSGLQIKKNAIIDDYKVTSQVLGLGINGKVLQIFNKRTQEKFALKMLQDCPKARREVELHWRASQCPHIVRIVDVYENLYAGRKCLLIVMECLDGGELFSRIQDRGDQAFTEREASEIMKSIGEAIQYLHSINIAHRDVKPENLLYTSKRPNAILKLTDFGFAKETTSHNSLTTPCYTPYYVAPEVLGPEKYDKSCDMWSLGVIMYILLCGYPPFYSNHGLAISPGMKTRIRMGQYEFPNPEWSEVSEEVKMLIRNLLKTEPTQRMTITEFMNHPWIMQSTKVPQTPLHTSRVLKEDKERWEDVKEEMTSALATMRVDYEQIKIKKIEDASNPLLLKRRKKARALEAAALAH

As for `O=C1NCCc2[nH]c(-c3ccnc(-c4cnc5ccccc5c4)c3)cc21`, in series [1], the fraction unbound is 0.003. Further, the Papp in series [2] was 0.5 ×10⁻⁶ cm/s; in [4], 0.6 ×10⁻⁶ cm/s. Further, the half-life (commonly the time needed for the level to fall by half in the phase considered) amounted to 40 min in series [3] and 35 min in series [6]. In the series with THP-1 [5], the inhibition (commonly the share of the control response that was lost under treatment) at 10 µM is 38%.

Take `O=C1NCC2(CCNCC2)c2[nH]c(-c3ccnc(-c4cnc5ccccc5c4)n3)cc21`: in series [7], the pEC50 – broadly, the negative decadic logarithm of the EC50, by convention in mol/L – was 8.22. Besides, the solubility (kinetic) (usually the concentration staying in solution when a stock, usually in DMSO, is diluted into the medium) in [8] turned out to be 23 µg/mL (≈ 56 µM).

With `NCC1CNC(=O)c2cc(-c3ccnc(-c4cnc5ccccc5c4)c3)nn21` (configuration not stated), the pEC50 in series [7] was 6.82.

As to `O=C1NCC2(CCCC2)c2[nH]c(-c3ccnc(-c4cnc5ccccc5c4)n3)cc21`, in series [7], the negative logarithm of the EC50 (pEC50) is 6.63. For the same molecule, the inhibition at 10 µM in the series on THP-1 [5] turned out to be 50%.

For the molecule `O=C1NCC2(CCNCC2)c2[nH]c(-c3ccnc(-c4ccc5c(c4)OCO5)n3)cc21`, the fraction unbound in series [1] was 0.03. The inhibition in vivo (usually the share of the control response that was lost under treatment) at 10 mg/kg with Rattus norvegicus [9] stood at 54%. In addition, the half-life is more than 120 min in [3] and 91 min in [6]. The pEC50 in the series with PBMC is 6.59; with THP-1 [12], 6.01. The inhibition in vivo at 12.5 mg/kg in the series on Rattus norvegicus [10] came out at 92%. The AUC (as a rule, concentration integrated over time) in [11] amounted to 1.26 µM·h; in [15], 2.71 µM·h; in series [16] it was 0.016 µM·h. Also, the inhibition in vivo at 30 mg/kg in the series on Rattus norvegicus [13] worked out at 85%. The inhibition entry in the series with Rattus norvegicus [14] was “Dose-dependent effect”. In addition, in series [8], the kinetic solubility amounted to 37 µg/mL (≈ 91.7 µM).

`NCCn1nc(-c2ccnc(-c3cnc4ccccc4c3)c2)cc1C(=O)O`: in series [7], the negative logarithm of the EC50 (pEC50) was 7.55. The inhibition at 10 µM with THP-1 [5] is 7%. In series [8], this molecule yielded a solubility (kinetic) of 33 µg/mL (≈ 91.8 µM).
